Reference: ChEMBL document CHEMBL4043303, “Development of Novel Melanocortin Receptor Agonists Based on the Cyclic Peptide Framework of Sunflower Trypsin Inhibitor-1” (J Med Chem, 2018)
Activity calls are given as the source filed them. No cut-off for these calls is given here. Where a SMILES comes first, the peptide text is derived from it. Bridges are numbered along the chain shown (N, C = ends). [ ]: non-standard residue; d: D form. NMeW = CN[C@@H](Cc1c[nH]c2ccccc12)C(=O)O

Assays:
[1] = molecular target: T1, Melanocortin receptor 4 (Homo sapiens, UniProt P32245); assay: Agonist activity at human MC4R expressed in low doxycyclin-treated HEK293 cell membranes assessed as increase in cAMP production after 45 mins by HTRF method; format: functional, cell-based
In short: (§1)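 T-REx-293 cells stably expressing doxycycline-inducible human MC1R, MC3R or MC4R; expression induced 24 h with 0.1 ng/mL (low) or 10 ng/mL (high, MC4R only) doxycycline. 1000 cells/well in HBSS, 20 mM HEPES pH 7.4, 0.1% BSA, 1 mM IBMX; stimulated at 37 °C. Time-resolved FRET cAMP read-out normalized to NDP-α-MSH maximum.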

[2] = molecular target: Melanocortin receptor 5 (Homo sapiens, UniProt P33032); assay: Displacement of [125I]-NDP-alpha-MSH from human MC5R LBD expressed in HEK293 cell membranes incubated for 16 to 23 hrs in dark by scintillation proximity assay; set-up: concentration or dose not given beside the values; conditions: for inhibition: concentration not given here
[3] = molecular target: T1, Melanocortin receptor 4; assay: Agonist activity at human MC4R expressed in high doxycyclin-treated HEK293 cell membranes assessed as increase in cAMP production after 15 mins by HTRF method; format: functional, cell-based; in short: as §1
[4] = molecular target: T2, Melanocortin receptor 3 (Homo sapiens, UniProt P41968); assay: Displacement of [125I]-NDP-alpha-MSH from human MC3R LBD expressed in HEK293 cell membranes incubated for 16 to 23 hrs in dark by scintillation proximity assay; set-up: concentration or dose not given beside the values; conditions: for inhibition: concentration not given here
[5] = molecular target: T3, Melanocyte-stimulating hormone receptor (Homo sapiens, UniProt Q01726); assay: Displacement of [125I]-NDP-alpha-MSH from human MC1R LBD expressed in HEK293 cell membranes incubated for 16 to 23 hrs in dark by scintillation proximity assay; set-up: concentration or dose not given beside the values; conditions: for inhibition: concentration not given here
[6] = molecular target: T2, Melanocortin receptor 3; assay: Agonist activity at human MC3R expressed in low doxycyclin-treated HEK293 cell membranes assessed as increase in cAMP production after 45 mins by HTRF method; format: functional, cell-based; set-up: concentration or dose not given beside the values; in short: as §1
[7] = molecular target: T3, Melanocyte-stimulating hormone receptor; assay: Agonist activity at human MC1R expressed in low doxycyclin-treated HEK293 cell membranes assessed as increase in cAMP production after 45 mins by HTRF method; format: functional, cell-based
[8] = molecular target: T1, Melanocortin receptor 4; assay: Displacement of [125I]-NDP-alpha-MSH from human MC4R LBD expressed in HEK293 cell membranes incubated for 16 to 23 hrs in dark by scintillation proximity assay; set-up: concentration or dose not given beside the values; conditions: for inhibition: concentration not given here
[9] = Solubility of the compound in water at 1 mM; format: physicochemical; conditions: buffer, 1000 µM
[10] = molecular target: T1, Melanocortin receptor 4; assay: Agonist activity at human MC4R expressed in low doxycyclin-treated HEK293 cell membranes assessed as increase in cAMP production up to 100 uM after 45 mins by HTRF method; format: functional, cell-based
In short: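 Stable T-REx-293 clones (Zeocin-selected, human receptor cDNA in pcDNA4/TO), receptor expression induced with 0.1 ng/mL doxycycline for 24 h. 1000 cells/well in HBSS with Ca2+/Mg2+, 20 mM HEPES pH 7.4, 0.1% BSA. Stimulation for 45 min at 37 °C with 1 mM IBMX. cAMP read by LANCE HTRF (665/615 nm).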

[11] = species on record: Bos taurus; assay: Inhibition of bovine trypsin at 5 uM using Boc-QAR-pNA as substrate preincubated for 1 hr followed by substrate addition measured every 30 secs for 300 secs by […]

Sequence of Melanocortin receptor 5 (P33032 whole entry, the tested form may be a part): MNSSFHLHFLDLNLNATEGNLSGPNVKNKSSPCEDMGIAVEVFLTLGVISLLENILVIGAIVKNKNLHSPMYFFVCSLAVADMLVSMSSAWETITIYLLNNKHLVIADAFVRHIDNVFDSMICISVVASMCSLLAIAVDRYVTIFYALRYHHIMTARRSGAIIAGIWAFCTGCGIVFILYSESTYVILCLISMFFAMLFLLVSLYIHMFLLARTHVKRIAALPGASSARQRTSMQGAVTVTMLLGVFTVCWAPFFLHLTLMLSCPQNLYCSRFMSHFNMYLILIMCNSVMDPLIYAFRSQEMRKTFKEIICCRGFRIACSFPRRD
T1 sequence (P32245 whole entry): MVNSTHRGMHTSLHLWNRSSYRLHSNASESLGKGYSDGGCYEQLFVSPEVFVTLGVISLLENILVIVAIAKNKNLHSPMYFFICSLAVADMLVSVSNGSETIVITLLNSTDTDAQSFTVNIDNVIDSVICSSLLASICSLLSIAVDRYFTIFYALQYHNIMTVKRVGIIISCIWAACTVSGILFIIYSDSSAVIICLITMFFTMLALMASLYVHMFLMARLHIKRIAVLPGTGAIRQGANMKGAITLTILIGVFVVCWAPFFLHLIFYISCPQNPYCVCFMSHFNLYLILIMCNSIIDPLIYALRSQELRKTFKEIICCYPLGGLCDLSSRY
T2 sequence (P41968 whole entry, the tested form may be a part): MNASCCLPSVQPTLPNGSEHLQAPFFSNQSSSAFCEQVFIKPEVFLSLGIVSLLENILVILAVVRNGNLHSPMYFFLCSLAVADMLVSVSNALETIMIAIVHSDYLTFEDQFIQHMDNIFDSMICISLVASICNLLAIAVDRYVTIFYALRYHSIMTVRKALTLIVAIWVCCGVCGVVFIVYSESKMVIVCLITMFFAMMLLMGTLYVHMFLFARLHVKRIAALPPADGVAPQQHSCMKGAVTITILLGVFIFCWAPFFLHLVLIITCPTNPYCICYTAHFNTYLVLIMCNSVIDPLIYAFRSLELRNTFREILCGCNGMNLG

Compound	Activity [1]	inhibition [2]	Activity [3]	inhibition [4]	inhibition [5]	Activity [6]	Activity [7]	inhibition [8]	solubility [9]	Activity [10]	inhibition [11]	EC50 [1]	IC50 [2]	EC50 [3]	Ki [4]	Ki [5]	EC50 [6]	EC50 [7]	Ki [8]
CC[C@H](C)[C@@H]1NC(=O)[C@@H]2CCCN2C(=O)[C@H](Cc2c[nH]c3ccccc23)NC(=O)[C@H](CCCNC(=N)N)NC(=O)[C@@H](Cc2ccccc2)NC(=O)[C@H](Cc2cnc[nH]2)NC(=O)[C@H]([C@@H](C)O)NC(=O)[C@@H]2CSSC[C@H](NC1=O)C(=O)N[C@@H](Cc1ccccc1)C(=O)N1CCC[C@H]1C(=O)N[C@@H](CC(=O)O)C(=O)NCC(=O)N[C@@H](CCCNC(=N)N)C(=O)N2	100%	100%	100%	100%	100%	100%	100%	100%	Soluble										
CC[C@H](C)[C@@H]1NC(=O)[C@@H]2CCCN2C(=O)[C@H](Cc2c[nH]c3ccccc23)N(C)C(=O)[C@H](CCCNC(=N)N)NC(=O)[C@@H](Cc2ccccc2)NC(=O)[C@H](Cc2cnc[nH]2)NC(=O)[C@H]([C@@H](C)O)NC(=O)[C@@H]2CSSC[C@H](NC1=O)C(=O)N[C@@H](Cc1ccccc1)C(=O)N1CCC[C@H]1C(=O)N[C@@H](CC(=O)O)C(=O)NCC(=O)N[C@@H](CCCNC(=N)N)C(=O)N2 (cyclo(CFPDGRCTH[dF]R[NMeW]PI); disulfide 1-7)	100%	100%	100%	100%	100%	100%	100%	100%	Soluble										
CC[C@H](C)[C@@H]1NC(=O)[C@@H]2CCCN2C(=O)[C@H](Cc2c[nH]c3ccccc23)NC(=O)[C@H](CCCNC(=N)N)N(C)C(=O)[C@@H](Cc2ccccc2)NC(=O)[C@H](Cc2cnc[nH]2)N(C)C(=O)[C@H]([C@@H](C)O)NC(=O)[C@@H]2CSSC[C@H](NC1=O)C(=O)N[C@@H](Cc1ccccc1)C(=O)N1CCC[C@H]1C(=O)N[C@@H](CC(=O)O)C(=O)NCC(=O)N[C@@H](CCCNC(=N)N)C(=O)N2	100%	100%	100%	100%	100%	100%	100%	100%	Soluble										
CC[C@H](C)[C@@H]1NC(=O)[C@@H]2CCCN2C(=O)[C@H](Cc2c[nH]c3ccccc23)N(C)C(=O)[C@H](CCCNC(=N)N)NC(=O)[C@@H](Cc2ccccc2)NC(=O)[C@H](Cc2cnc[nH]2)N(C)C(=O)[C@H]([C@@H](C)O)NC(=O)[C@@H]2CSSC[C@H](NC1=O)C(=O)N[C@@H](Cc1ccccc1)C(=O)N1CCC[C@H]1C(=O)N[C@@H](CC(=O)O)C(=O)NCC(=O)N[C@@H](CCCNC(=N)N)C(=O)N2		100%	100%	100%	100%	100%	100%	100%	Soluble	inactive									
CC[C@H](C)[C@@H]1NC(=O)[C@@H]2CCCN2C(=O)[C@H](Cc2c[nH]c3ccccc23)N(C)C(=O)[C@H](CCCNC(=N)N)N(C)C(=O)[C@@H](Cc2ccccc2)NC(=O)[C@H](Cc2cnc[nH]2)NC(=O)[C@H]([C@@H](C)O)NC(=O)[C@@H]2CSSC[C@H](NC1=O)C(=O)N[C@@H](Cc1ccccc1)C(=O)N1CCC[C@H]1C(=O)N[C@@H](CC(=O)O)C(=O)NCC(=O)N[C@@H](CCCNC(=N)N)C(=O)N2	100%	100%	100%	100%	100%	100%	100%	100%	Soluble										
CC[C@H](C)[C@@H]1NC(=O)[C@@H]2CCCN2C(=O)[C@@H]2CCCN2C(=O)[C@H]([C@@H](C)CC)NC(=O)[C@H](CO)NC(=O)[C@H](C)NC(=O)[C@H]([C@H](C)O)NC(=O)[C@@H]2CSSC[C@H](NC1=O)C(=O)N[C@@H](Cc1cnc[nH]1)C(=O)N[C@H](Cc1ccccc1)C(=O)N(C)[C@@H](CCCNC(=N)N)C(=O)N(C)[C@@H](Cc1c[nH]c3ccccc13)C(=O)N[C@@H](CCCNC(=N)N)C(=O)N2	100%	100%	100%	100%	100%	100%	100%	100%			Active								
CC[C@H](C)[C@@H]1NC(=O)[C@@H]2CCCN2C(=O)[C@@H]2CCCN2C(=O)[C@H]([C@@H](C)CC)NC(=O)[C@H](CO)NC(=O)[C@H](C)NC(=O)[C@H]([C@H](C)O)NC(=O)[C@@H]2CSSC[C@H](NC1=O)C(=O)N[C@@H](Cc1cnc[nH]1)C(=O)N[C@H](Cc1ccccc1)C(=O)N(C)[C@@H](CCCNC(=N)N)C(=O)N[C@@H](Cc1c[nH]c3ccccc13)C(=O)N[C@@H](CCCNC(=N)N)C(=O)N2	100%	100%	100%	100%	100%	100%	100%	100%			Active								
CC[C@H](C)[C@@H]1NC(=O)[C@@H]2CCCN2C(=O)[C@@H]2CCCN2C(=O)[C@H]([C@@H](C)CC)NC(=O)[C@H](CO)NC(=O)[C@H](C)NC(=O)[C@H]([C@H](C)O)NC(=O)[C@@H]2CSSC[C@H](NC1=O)C(=O)N[C@@H](Cc1cnc[nH]1)C(=O)N[C@@H](Cc1ccccc1)C(=O)N[C@@H](CCCNC(=N)N)C(=O)N[C@@H](Cc1c[nH]c3ccccc13)C(=O)N[C@@H](CCCNC(=N)N)C(=O)N2	100%	100%	100%	100%	100%	100%	100%	100%	Soluble			> 100 µM	4.07 µM	3.09 µM	23.4 µM	363 nM	2140 nM	41.7 nM	25.1 µM
CC[C@H](C)[C@@H]1NC(=O)[C@@H]2CCCN2C(=O)[C@H](Cc2c[nH]c3ccccc23)NC(=O)[C@H](CCCNC(=N)N)N(C)C(=O)[C@@H](Cc2ccccc2)NC(=O)[C@H](Cc2cnc[nH]2)NC(=O)[C@H]([C@@H](C)O)NC(=O)[C@@H]2CSSC[C@H](NC1=O)C(=O)N[C@@H](Cc1ccccc1)C(=O)N1CCC[C@H]1C(=O)N[C@@H](CC(=O)O)C(=O)NCC(=O)N[C@@H](CCCNC(=N)N)C(=O)N2	100%	100%	100%	100%	100%	100%	100%	100%	Soluble										
CC[C@H](C)[C@@H]1NC(=O)[C@@H]2CCCN2C(=O)[C@H](Cc2c[nH]c3ccccc23)NC(=O)[C@H](CCCNC(=N)N)NC(=O)[C@@H](Cc2ccccc2)NC(=O)[C@H](Cc2cnc[nH]2)N(C)C(=O)[C@H]([C@@H](C)O)NC(=O)[C@@H]2CSSC[C@H](NC1=O)C(=O)N[C@@H](Cc1ccccc1)C(=O)N1CCC[C@H]1C(=O)N[C@@H](CC(=O)O)C(=O)NCC(=O)N[C@@H](CCCNC(=N)N)C(=O)N2	100%	100%	100%	100%	100%	100%	100%	100%	Soluble										
